From PubChem BioAssay
mABHD4 FP: inhibitors of mouse ABHD4. purified mABHD4, FP-Rh probe fluorescence polarization. AID 720543. Q8VD66. inhibition, % at 8.92 µM. hit rate 0.54% among 370,000;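 active = inhibition exceeding the mean over every tested compound plus 3 SD, cut at about 30% in these data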
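Test system: mouse ABHD4 enzyme, wild type. Reagent: FP-Rh fluorescent activity-based probe, added after compound pre-incubation. Timing: pre-incubation 45 min, probe exposure 60 min, at 25 °C. Technique: FP readout, ex 525 nm / em 598 nm. Benchmarks: high control S159A mutant with DMSO, low control median of compound wells.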
rCAG RNA binder: molecules binding r(CAG) RNA repeats | r(CAG) RNA repeat, TO-PRO-1 dye displacement fluorescence | inhibition, % at 3 µM | hit rate 1.3% among 370,000 | AID 651821;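 active = inhibition above the plate cutoff, the mean of all test compounds on that plate plus 3 SD, cut at about 35% in these data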;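 note: higher means more dye released from RNA so lower well fluorescence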
HTRA1 inh: HTRA1 (human) protease inhibition; AID 504803; recombinant HTRA1, FP-rhodamine activity-based probe, fluorescence polarization; Q92743; inhibition, % at 5.96 µM; hit rate 0.5% among 340,000; in the data active = inhibition above about 36%
Target sequence (Q92743 whole entry, looked up): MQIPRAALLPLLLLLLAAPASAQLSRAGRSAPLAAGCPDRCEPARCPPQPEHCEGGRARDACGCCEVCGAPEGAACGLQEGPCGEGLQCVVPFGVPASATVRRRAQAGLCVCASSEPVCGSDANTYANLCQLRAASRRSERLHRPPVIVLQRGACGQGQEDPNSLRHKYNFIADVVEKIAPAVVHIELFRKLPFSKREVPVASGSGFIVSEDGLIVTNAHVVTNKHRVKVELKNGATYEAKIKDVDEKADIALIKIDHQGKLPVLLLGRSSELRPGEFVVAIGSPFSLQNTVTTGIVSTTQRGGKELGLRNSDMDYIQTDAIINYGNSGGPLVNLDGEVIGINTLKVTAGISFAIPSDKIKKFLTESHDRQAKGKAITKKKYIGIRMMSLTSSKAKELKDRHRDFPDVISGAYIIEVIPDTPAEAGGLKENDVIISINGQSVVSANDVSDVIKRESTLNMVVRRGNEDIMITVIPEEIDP
PRMT1 FP inh: PRMT1 (human) inhibition, primary screen; Q99873; recombinant PRMT1, activity-based probe fluorescence polarization; inhibition, % at 2.79 µM; hit rate 1.3% among 370,000; AID 652257;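 active = inhibition above about 21% made by adding two undisclosed values, limit read from the data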
SIAE primary: inhibitors of human sialic acid acetylesterase SIAE; SIAE FP-Rh probe binding, fluorescence polarization; Q9HAT2; hit rate 0.69% among 370,000; inhibition, % at 9.66 µM;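 active = inhibition above a cutoff: mean of compounds within the control limits plus 3 SD of those, cut at about 17% in these data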
rCAG bind conf: r(CAG) RNA repeat binding, confirmation; AID 652065; TO-PRO-1 dye displacement fluorescence; shares compounds with rCAG RNA binder; hit rate 70% among 4,300; inhibition, % at 3 µM;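 active = inhibition above a per-plate cutoff, the mean inhibition of sample wells plus 3 SD, cut at about 35% in these data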;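 note: loss of TO-PRO-1 fluorescence as compound displaces dye from 1x1 AA loop RNA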
DNA CAG counter: disrupts DNA CAG TO-PRO-1 complex, flagging rCAG hits | shares compounds with rCAG RNA binder | d(CAG) DNA oligo TO-PRO-1 dye displacement, fluorescence | inhibition, % at 3 µM | hit rate 94% among 4,300 | AID 652068;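 active = inhibition above its plate's cutoff, the mean test-well inhibition plus 3 SD, cut at about 4.8% in these data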;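 note: hits displace the dye from DNA and so lower well fluorescence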
Of the large screens only hits and unclear results are named; the others gave an inactive call (follow-up assays come after a bar, where shown). Compounds with a hit are over-represented: about 3.3% of the library has one in this group of screens.

O=C(NCC1CCCO1)c1cccc(NC(=O)c2ccccc2)c1 (stereo unspecified)	none
CC1=NN(c2ccc(C)c(C)c2)C(=O)C1C(c1cccc(O)c1)C1C(=O)N(c2ccc(C)c(C)c2)N=C1C (stereo unspecified)	rCAG RNA binder 70.4 | rCAG bind conf 78.3 | DNA CAG counter 36.7
O=C(Nc1nnc(SCc2cccc3ccccc23)s1)C1COc2ccccc2O1 (stereo unspecified)	rCAG RNA binder 50 | rCAG bind conf 40 | DNA CAG counter 8.2
Cc1[nH]c2ccccc2c1/C=N\NC(=O)CNc1ccc2c(c1)OCO2	none
COc1cc(/C=C2/SC(=S)N(Cc3ccccc3)C2=O)ccc1OCC(=O)O	rCAG RNA binder 72 | rCAG bind conf 86 | DNA CAG counter 55
Cc1cc(C)cc(CC(=O)N2CCC2(C)C(=O)NS(=O)(=O)c2ccccc2Cl)c1 (stereo unspecified)	none (no result: HTRA1 inh)
O=C(NCCCc1ccccc1)[C@H](Cc1c[nH]c2ccccc12)NC1(C(=O)NCCc2c[nH]c3ccccc23)CCC1	none (no result: rCAG RNA binder, HTRA1 inh)
O=C(c1ccc2ncsc2c1)N1CCCCC1	none
Nc1ccc(S(=O)(=O)Nc2nc(-c3ccccc3)cc(-c3ccccc3O)n2)cc1	rCAG RNA binder 58 | rCAG bind conf 54 | DNA CAG counter 18
O=C(O)c1cccc(N2C(=O)c3cccc4c(Cl)ccc(c34)C2=O)c1	none
COC(=O)[C@]12CCCCC=C1N(Cc1cccc3ccccc13)C(=O)[C@H](CC(=O)NCc1cccc(C(F)(F)F)c1)C2	none (no result: HTRA1 inh)
O=C(O)c1ccc(/C=N/NC(=O)c2ccc(CN3c4cccc5cccc(c45)S3(=O)=O)cc2)cc1	rCAG RNA binder 67 | rCAG bind conf 68 | DNA CAG counter 31
CC(C)Cn1c(N)c(C(=O)COC(=O)c2cc(-c3ccco3)nc3ccccc23)c(=O)n(C)c1=O	rCAG RNA binder 41 | rCAG bind conf 39 | DNA CAG counter 20
CCN(CC)S(=O)(=O)c1ccc(C(=O)Nc2cc(S(=O)(=O)N3CCOCC3)ccc2O)cc1	rCAG RNA binder 36 | rCAG bind conf inactive | DNA CAG counter 6.9
C/C(=N/NC(=O)c1sc(NS(=O)(=O)c2ccccc2)nc1C)c1sc(N)nc1C	rCAG RNA binder 79 | rCAG bind conf inactive | DNA CAG counter inactive
CC1(C(=O)NS(=O)(=O)c2ccc3c(c2)CCO3)CCN1C(=O)c1ccccc1CCc1ccccc1 (stereo unspecified)	rCAG RNA binder 42 (no result: HTRA1 inh) | rCAG bind conf 42 | DNA CAG counter 11
COC(=O)C1=C(C)NC(=O)/C1=C\c1cccs1	none
COc1cccc(NC(=O)Nc2nnc(CC(=O)Nc3ccccc3)s2)c1	rCAG RNA binder 43 | rCAG bind conf inactive | DNA CAG counter 21
Cc1ccc(-n2c(SCC(=O)Nc3ccc(Cl)cc3)nc(O)cc2=O)cc1	rCAG RNA binder 37 | rCAG bind conf inactive | DNA CAG counter 10
Cc1ccc2[nH]c3c(NCc4ccco4)ncnc3c2c1	none
Cc1ccc(S(=O)(=O)Nn2c(O)c(C=C3N=c4ccccc4=N3)sc2=S)cc1	rCAG RNA binder 94, PRMT1 FP inh 25 | rCAG bind conf 88 | DNA CAG counter 60
Cc1ccc(S(=O)(=O)N2[C@@H](c3ccc(Br)cc3)C(C(=O)O)=CC[C@H]2c2ccc(Cl)cc2)cc1	rCAG RNA binder 83 | rCAG bind conf 82 | DNA CAG counter 53
Cc1ccc(S(=O)(=O)N2[C@@H](c3ccc(Br)cc3)C(C(=O)O)=C[C@H]2C(C)(C)C)cc1	rCAG RNA binder 47 | rCAG bind conf 54 | DNA CAG counter 16
O=C(CNC(=O)N1CC(=O)Nc2ccccc21)Nc1cc(Cl)ccc1Cl	none
CCCCn1c(N)c(N(CCOC)C(=O)CN(C)CC(=O)Nc2ccc(Cl)c(Cl)c2)c(=O)[nH]c1=O	none
COc1cccc(NC(=O)CNC(=O)c2ccc(C)o2)c1	none
O=C(O)C1=CC[C@@H](c2ccc(Cl)cc2)N(S(=O)(=O)c2ccc(Cl)cc2)[C@H]1c1ccc(Br)cc1	rCAG RNA binder 85 | rCAG bind conf 88 | DNA CAG counter 58
CC(=O)OC1CCC2(C)C3CCC4(C)C(C(C)=O)CCC4C3CC3OC32C1 (stereo unspecified)	none
COC(=O)[C@]12C[C@H](CC(=O)N3CCN(C(=O)C4CC4)CC3)C(=O)N(Cc3ccc(Cl)cc3Cl)C1=C[C@H](COCc1ccccc1)O[C@@H]2C	none (no result: HTRA1 inh)
CS(=O)(=O)C1=NSC2=NC(=O)/C(=C\c3cccn3-c3ccc(Cl)cc3)C(=N)N21	rCAG RNA binder 85 | rCAG bind conf 85 | DNA CAG counter 54
COc1cccc(-c2nn(-c3ccccc3)cc2/C=C(/NC(=O)c2ccccc2)C(=O)O)c1	rCAG RNA binder 38 | rCAG bind conf 38 | DNA CAG counter 9.2
O=C(O)c1cc(Cl)c(Cl)cc1C(=O)N(Cc1ccccc1)Cc1ccccc1	rCAG RNA binder 37 | rCAG bind conf 45 | DNA CAG counter 12
Nc1c(SCCC(=O)O)ccc2c1C(=O)c1ccccc1C2=O	rCAG RNA binder 37 | rCAG bind conf inactive | DNA CAG counter inactive
O=C(NCC1CCN(C(=O)C(=O)c2cc3ccccc3o2)CC1)c1ccncc1	none (no result: HTRA1 inh)
O=C(Cn1cnc2ccccc2c1=O)N1CCN(C(=O)C2CCCO2)CC1 (stereo unspecified)	none (no result: HTRA1 inh)
Cc1cc(C)c(NC(=O)/C(=C/c2ccco2)c2ccccc2)c(C)c1	none
CC(=O)NC(=S)Nc1cccc([N+](=O)[O-])c1	none
Cc1ccc(-c2cc(C(=O)Nc3ccc(S(=O)(=O)Nc4onc(C)c4C)cc3)c3ccccc3n2)cc1	rCAG RNA binder 87 | rCAG bind conf 86 | DNA CAG counter 61
CCc1[nH]c(=S)c(C#N)c(-c2ccccc2)c1C(=O)OC	none
O=C(NC1CCCCC1)c1cccc(N2C(=O)CCC2=O)c1	none
CCOc1ccccc1Nc1nnc(SCC(=O)NC(Cc2c[nH]c3ccccc23)C(=O)O)s1 (stereo unspecified)	rCAG RNA binder 39 | rCAG bind conf inactive | DNA CAG counter 10
COc1ccc(NC(=O)Nc2ccc3c(c2)C(=O)N([C@H](C)CO)C[C@H](C)[C@H](CN(C)Cc2ccc(C(=O)O)cc2)OCCCC[C@@H](C)O3)cc1	rCAG RNA binder 37 | rCAG bind conf 42 | DNA CAG counter 10
O=C(CSc1nc(O)cc(=O)n1-c1ccccc1)Nc1ccc2c3c(cccc13)CC2	rCAG RNA binder 45 | rCAG bind conf inactive | DNA CAG counter 12
CCc1cc2c(nc1CC)CCCN2S(=O)(=O)c1cccs1	none (no result: HTRA1 inh)
O=C(O)c1ccc(N2C(=O)CC(SC(=NCc3ccc4c(c3)OCO4)Nc3ccccc3)C2=O)cc1 (stereo unspecified)	rCAG RNA binder 69 | rCAG bind conf 62 | DNA CAG counter 23
O=C1NN(c2ccccc2)C(=O)/C1=C/c1coc2ccccc2c1=O	rCAG RNA binder 39 | rCAG bind conf inactive | DNA CAG counter inactive
